Experiments:
Type in all cases: functional
Mus musculus [1] = assay: Evaluated for reduction in spontaneous locomotor activity in mice at a dose of 3 mg/Kg
Method in brief: (§1)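 Tail-vein injection in mice (0.1 mL/10 g; ethanol/emulphor/saline 1:1:18). Spontaneous locomotor activity counted as counts/10 min, per previously reported methods. Daily vehicle and Δ9-THC positive controls. Mean ± SEM; ANOVA with Dunnett's t test, p < 0.05 two-tailed.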

Mus musculus [2] = assay: Tail-flick latency was determined at a concentration of 0 mg/Kg.
Method in brief: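 Antinociception in mice by tail-flick latency (s), per previously reported methods, after tail-vein injection (0.1 mL/10 g) in ethanol/emulphor/saline (1:1:18). Vehicle and Δ9-THC controls run daily. Mean ± SEM; ANOVA with Dunnett's t test, p < 0.05 two-tailed.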

Mus musculus [3] = assay: Tail-flick latency was determined at a concentration of 3 mg/kg.
Method in brief: (§2)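 Mice, drug suspended in ethanol/emulphor/saline (1:1:18) and given by tail-vein injection (0.1 mL/10 g). Antinociception measured as tail-flick latency (s). Vehicle and Δ9-THC positive controls run in each daily experiment. Data given as mean ± SEM. ANOVA with Dunnett's t test against control, p < 0.05 (two-tailed).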

Mus musculus [4] = assay: Evaluated for catalepsy activity in mice and percentage immobility was determined at a concentration of 3 mg/kg.
Method in brief: (§3)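 Mice, single tail-vein injection (0.1 mL/10 g) in ethanol/emulphor/saline (1:1:18). Catalepsy scored by ring test as % immobility, per previously reported methods. Vehicle and Δ9-THC positive-control groups run in each daily experiment. Mean ± SEM; ANOVA with Dunnett's t test versus control, p < 0.05 two-tailed.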

Mus musculus [5] = assay: Evaluated for hypothermic activity in mice at a dose of 3 mg/kg.
Method in brief: (§4)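 Mice dosed by tail-vein injection (0.1 mL/10 g) in ethanol/emulphor/saline (1:1:18). Body temperature change (°C) measured by previously reported methods. Vehicle and Δ9-THC positive controls run each day. Mean ± SEM; ANOVA with Dunnett's t test versus control, p < 0.05 two-tailed.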

Mus musculus [6] = assay: Evaluated for hypothermic activity in mice at a dose of 0 mg/Kg.; method in brief: as §4
Mus musculus [7] = assay: Evaluated for catalepsy activity in mice and percentage immobility was determined at a concentration of 0 mg/Kg.; method in brief: as §3
Mus musculus [8] = assay: Evaluated for reduction in spontaneous locomotor activity in mice, at a dose of 0 mg/Kg; method in brief: as §1
Mus musculus [9] = assay: Evaluated for reduction in spontaneous locomotor activity in mice at a dose of 150 mg/Kg administered intraventricularly
Method in brief: (§5)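 Mice given intraventricular injection of 5 μL in ethanol/emulphor/saline (1:1:18). Spontaneous locomotor activity recorded as counts/10 min by previously reported methods, alongside vehicle and Δ9-THC controls. Mean ± SEM; ANOVA with Dunnett's t test, p < 0.05 two-tailed.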

Mus musculus [10] = assay: Evaluated for hypothermic activity in mice at a dose of 100 mg/Kg administered intraventricularly
Method in brief: (§6)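 Intraventricular injection in mice, 5 μL volume, in ethanol/emulphor/saline (1:1:18) vehicle. Change in body temperature (°C) recorded by previously reported methods, with vehicle and Δ9-THC controls. Mean ± SEM; ANOVA with Dunnett's t test versus control, p < 0.05 two-tailed.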

Mus musculus [11] = assay: Evaluated for reduction in spontaneous locomotor activity in mice, at a dose of 0 mg/Kg administered intraventricularly; method in brief: as §5
Mus musculus [12] = assay: Tail-flick latency was determined at a concentration of 0 mg/Kg administered intraventricularly
Method in brief: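 Tail-flick latency (s) in mice after intraventricular injection (5 μL) of ethanol/emulphor/saline (1:1:18) vehicle, measured by previously reported methods. Mean ± SEM; ANOVA with Dunnett's t test, p < 0.05 two-tailed.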

Mus musculus [13] = assay: Evaluated for hypothermic activity in mice at a dose of 150 mg/Kg administered intraventricularly; method in brief: as §6
Mus musculus [14] = assay: Evaluated for hypothermic activity in mice at a dose of 0 mg/Kg administered intraventricularly; method in brief: as §6
Mus musculus [15] = assay: Evaluated for reduction in spontaneous locomotor activity in mice at a dose of 100 mg/Kg administered intraventricularly; method in brief: as §5
Mus musculus [16] = assay: Evaluated for reduction in spontaneous locomotor activity in mice at a dose of 6 mg/Kg; method in brief: as §1
Mus musculus [17] = assay: Evaluated for hypothermic activity in mice at a dose of 5 mg/Kg.; method in brief: as §4
Mus musculus [18] = assay: Evaluated for reduction in spontaneous locomotor activity in mice at a dose of 5 mg/Kg; method in brief: as §1
Mus musculus [19] = assay: Tail-flick latency was determined at a concentration of 6 mg/kg.; method in brief: as §2
Mus musculus [20] = assay: Tail-flick latency was determined at a concentration of 3 mg/Kg.; method in brief: as §2
Mus musculus [21] = assay: Tail-flick latency was determined at a concentration of 5 mg/Kg.; method in brief: as §2
Mus musculus [22] = assay: Evaluated for hypothermic activity in mice at a dose of 6 mg/kg.; method in brief: as §4
Mus musculus [23] = assay: Evaluated for catalepsy activity in mice and percentage immobility was determined at a concentration of 3 mg/Kg.; method in brief: as §3
Mus musculus [24] = assay: Evaluated for catalepsy activity in mice and percentage immobility was determined at a concentration of 5 mg/kg.; method in brief: as §3
Mus musculus [25] = assay: Evaluated for catalepsy activity in mice and percentage immobility was determined at a concentration of 100 mg/Kg.; method in brief: as §3
Mus musculus [26] = assay: Tail-flick latency was determined at a concentration of 100 mg/Kg.; method in brief: as §2
Mus musculus [27] = assay: Evaluated for hypothermic activity in mice at a dose of 100 mg/Kg.; method in brief: as §4
Mus musculus [28] = assay: Evaluated for reduction in spontaneous locomotor activity in mice at a dose of 100 mg/Kg; method in brief: as §1

Molecule `C=C(CNCC)[C@@H]1CCC(C)=CC1c1c(O)cc(CCCCC)cc1O` (stereo partly drawn) has a Spont activity (Mus musculus [1]) of less than 27 Counts 10min-1, a Tail flick latency (Mus musculus [2]) of 0.6 s and a Tail flick latency (Mus musculus [3]) of 1 s. The Immobility (Mus musculus [4]) was 7%, the Temperature (Mus musculus [5]) was less than -2.1 °C and the Temperature (Mus musculus [6]) was -0.8 °C. The Immobility (Mus musculus [7]) was 4% and the Spont activity (Mus musculus [8]) was 53 Counts 10min-1.
In the case of `C=C(CN(CCCl)CCCl)[C@@H]1CCC(C)=CC1c1c(O)cc(CCCCC)cc1O` (stereo partly drawn), the Spont activity (Mus musculus [9]) is reported as 75 Counts 10min-1, the Temperature (Mus musculus [10]) is reported as -1.8 °C and the Spont activity (Mus musculus [11]) is reported as 90 Counts 10min-1. The Tail flick latency (Mus musculus [12]) was -0.2 s, the Temperature (Mus musculus [13]) was less than -3.8 °C and the Temperature (Mus musculus [14]) was -1.1 °C. For the same molecule, the Spont activity (Mus musculus [15]) was 81 Counts 10min-1.
Work on `CCCCCc1cc(O)c2c(c1)OC(C)(CN)[C@@H]1CC=C(C)CC21` (stereo partly drawn) yielded a Spont activity (Mus musculus [1]) of less than 43 Counts 10min-1, a Tail flick latency (Mus musculus [2]) of 0.6 s and a Spont activity (Mus musculus [16]) of less than 25 Counts 10min-1. The Temperature (Mus musculus [17]) was -0.7 °C, the Spont activity (Mus musculus [18]) was less than 42 Counts 10min-1 and the Tail flick latency (Mus musculus [19]) was 1.1 s. For the same molecule, the Tail flick latency (Mus musculus [20]) was 1.1 s, the Temperature (Mus musculus [5]) was -1.1 °C and the Temperature (Mus musculus [6]) was -0.8 °C. For the same molecule, the Tail flick latency (Mus musculus [21]) was less than 1.9 s, the Immobility (Mus musculus [7]) was 13% and the Temperature (Mus musculus [22]) was less than -3 °C. For the same molecule, the Spont activity (Mus musculus [8]) was 68 Counts 10min-1, the Immobility (Mus musculus [23]) was 24% and the Immobility (Mus musculus [24]) was 15%.
`C=C(C)[C@@H]1CCC(C)=CC1c1c(O)cc(O)cc1CCCCC` (stereo partly drawn) was tested, and the Immobility (Mus musculus [25]) was less than 30%, the Tail flick latency (Mus musculus [2]) was 0.2 s and the Tail flick latency (Mus musculus [26]) was 0.8 s. For the same molecule, the Temperature (Mus musculus [27]) was -3.5 °C, the Spont activity (Mus musculus [28]) was 57 Counts 10min-1 and the Temperature (Mus musculus [6]) was -1.4 °C. The Immobility (Mus musculus [7]) was 4% and the Spont activity (Mus musculus [8]) was 45 Counts 10min-1.

Source: ChEMBL document CHEMBL1124770, “Synthesis and pharmacological evaluation of amino, azido, and nitrogen mustard analogues of 10-substituted cannabidiol and 11- or 12-substituted delta 8-tetrahydrocannabinol” (1990)
